Experimental data from ChEMBL document CHEMBL1142547, “Synthesis and antiviral activity of novel pyrazole derivatives containing oxime esters group” (Bioorg Med Chem, 2008).
Activity calls are given as the source filed them. The rule behind the calls is not given here.

How the values were obtained:
Tobacco mosaic virus [1] = assay: Antiviral activity against TMV assessed as protection effect against viral infection at 500 mg/L; assay type: functional, organism-based
In short: (§1)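 TMV purified by Gooding's method. Protective, inactivating and curative effects tested on tobacco in vivo by Li's method at 500 mg/L. Ningnanmycin served as the reference control. Each experiment used three replicates and was run three times. Data were analysed by one-way ANOVA with LSD mean separation.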

Tobacco mosaic virus [2] = assay: Antiviral activity against TMV assessed as viral inactivation effect at 500 mg/L; assay type: functional; in short: as §1
Tobacco mosaic virus [3] = assay: Antiviral activity against TMV assessed as viral disease curative effect at 500 mg/L; assay type: functional; in short: as §1
Nicotiana tabacum [4] = assay: Increase in PR-1a gene expression in TMV-infected tobacco leaf assessed as gene expression ratio on day 5 by RT-PCR; assay type: functional
In short: (§2)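 Real-time PCR used gene-specific primers, with β-actin as the reference, and included a 40–95 °C melt curve. Expression ratio was calculated by ΔΔCT against a calibrator over days 1–7 after TMV inoculation. Mean ± SD, n = 4, triplicate sets.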

Nicotiana tabacum [5] = assay: Increase in PR-5 gene expression in TMV-infected tobacco leaf assessed as gene expression ratio on day 5 by RT-PCR; assay type: functional; in short: as §2
Nicotiana tabacum [6] = assay: Increase in peroxidase enzyme level in TMV-infected tobacco at 500 ug/mL after 1 day by Polle's method; assay type: functional, organism-based
In short: (§3)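 Nicotiana tabacum inoculated with TMV was treated at 500 μg/mL, and leaves were sampled at 1, 3, 5 and 7 days. Leaves were homogenized on ice in 5 mM 2-mercaptoethanol–boric acid buffer, pH 8.8, then centrifuged. The supernatant was assayed for PAL (He), POD (Polle) or SOD (Beauchamp). Water and TMV-only treatments were the controls. Means ± SD, n = 3, one-way ANOVA.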

Nicotiana tabacum [7] = assay: […] in phenylalanine ammonia lyase level in TMV-infected tobacco at 500 ug/mL up to 7 days by He's method; assay type: functional, organism-based; in short: as §3
Nicotiana tabacum [8] = assay: Increase in peroxidase enzyme level in TMV-infected tobacco at 500 ug/mL after 7 days by Polle's method; assay type: functional; in short: as §3
Nicotiana tabacum [9] = assay: Increase in superoxide dismutase level in TMV-infected tobacco at 500 ug/mL after 7 days by Beauchamp's method; assay type: functional; in short: as §3
Nicotiana tabacum [10] = assay: Increase in superoxide dismutase level in TMV-infected tobacco at 500 ug/mL after 1 day by Beauchamp's method; assay type: functional, organism-based; in short: as §3

Which Activity (Tobacco mosaic virus [1]) does the source give for `CC1=NN(c2cccc(Cl)c2)C(Sc2ccc(F)cc2)C1/C=N/OC(=O)c1ccccc1` (stereo not given) here?
Its Activity is 41%.

What about the Activity (Tobacco mosaic virus [2]) of the same compound?
The Activity was 55%.

And the Activity (Tobacco mosaic virus [3])?
Its Activity is 30.2%.

With `C/C=C/C=C/C(=O)O/N=C/C1C(C)=NN(c2ccc(C)cc2)C1Sc1ccc(F)cc1` (stereo not given) as the compound, how does the Activity (Tobacco mosaic virus [1]) read?
Its Activity is 26%.

What about the Activity (Tobacco mosaic virus [2]) of the same compound?
Its Activity is 80.2%.

What about the Activity (Tobacco mosaic virus [3]) of the same compound?
The Activity was 46.4%.

Which Activity (Tobacco mosaic virus [1]) does the source give for `CC1=NN(c2ccc(C)cc2)C(Sc2ccc(F)cc2)C1/C=N/OC(=O)c1ccccc1` (stereo not given) here?
The Activity was 48.4%.

What about the Activity (Tobacco mosaic virus [2]) of the same compound?
Its Activity is 69.2%.

And the Activity (Tobacco mosaic virus [3])?
Its Activity is 50%.

Which Activity (Tobacco mosaic virus [1]) does the source give for `CC1=NN(c2ccc(Cl)cc2)C(Sc2ccc(F)cc2)C1/C=N/OC(=O)c1ccccc1` (stereo not given) here?
Its Activity is 35%.

What about the Activity (Tobacco mosaic virus [2]) of the same compound?
The Activity was 63.8%.

And the Activity (Tobacco mosaic virus [3])?
The Activity was 47.7%.

Which results are given for `C/C=C/C=C/C(=O)O/N=C/C1C(C)=NN(c2ccc(Cl)cc2)C1Sc1ccc(C)cc1` (stereo not given)?
Activity (Tobacco mosaic virus [1]): 50%; Activity (Tobacco mosaic virus [2]): 68.9%; Activity (Tobacco mosaic virus [3]): 38.9%

`CC(=O)O/N=C/C1C(C)=NN(c2ccccc2)C1Sc1ccc(F)cc1` (stereo not given) was tested. Which Activity (Tobacco mosaic virus [1]) did it give?
Its Activity is 36.7%.

What about the Activity (Tobacco mosaic virus [2]) of the same compound?
Its Activity is 81.4%.

What about the Activity (Tobacco mosaic virus [3]) of the same compound?
Its Activity is 40.4%.

Which Activity (Tobacco mosaic virus [1]) does the source give for `CC1=NN(c2ccccc2)C(Sc2ccc(F)cc2)C1/C=N/OC(=O)c1ccccc1` (stereo not given) here?
The Activity was 28.8%.

What about the Activity (Tobacco mosaic virus [2]) of the same compound?
The Activity was 55%.

What about the Activity (Tobacco mosaic virus [3]) of the same compound?
The Activity was 34.9%.

How did the Activity (Tobacco mosaic virus [2]) turn out when `CNCC(=O)N[C@@H](CO)C(=O)N[C@H]1[C@H](O)[C@@H](O)[C@H](n2ccc(N)nc2=O)O[C@@H]1C(N)=O` [NINGNANMYCIN] was run?
Its Activity is 97%.

And the Activity (Tobacco mosaic virus [3])?
The Activity was 56%.

What about the Ratio (Nicotiana tabacum [4]) of the same compound?
Its Ratio is 13.8.

And the Ratio (Nicotiana tabacum [5])?
The Ratio was 17.9.

How did the Activity (Tobacco mosaic virus [1]) turn out when `CCCC(=O)O/N=C/C1C(C)=NN(c2ccccc2)C1Sc1ccc(F)cc1` (stereo not given) was run?
Its Activity is 25.9%.

And the Activity (Tobacco mosaic virus [2])?
Its Activity is 79.9%.

What about the Activity (Tobacco mosaic virus [3]) of the same compound?
Its Activity is 34%.

Which Activity (Tobacco mosaic virus [1]) does the source give for `CCCCCC(=O)O/N=C/C1C(C)=NN(c2ccc(C)cc2)C1Sc1ccc(F)cc1` (stereo not given) here?
The Activity was 40.9%.

What about the Activity (Tobacco mosaic virus [2]) of the same compound?
Its Activity is 61.5%.

And the Activity (Tobacco mosaic virus [3])?
The Activity was 30%.

How did the Activity (Tobacco mosaic virus [1]) turn out when `CCCCCC(=O)O/N=C/C1C(C)=NN(c2ccccc2)C1Sc1ccc(F)cc1` (stereo not given) was run?
The Activity was 28.9%.

What about the Activity (Tobacco mosaic virus [2]) of the same compound?
Its Activity is 67.8%.

What about the Activity (Tobacco mosaic virus [3]) of the same compound?
The Activity was 40.2%.

Which Activity (Tobacco mosaic virus [1]) does the source give for `COc1ccc(SC2C(/C=N/OC(=O)c3ccccc3)C(C)=NN2c2ccc(Cl)cc2)cc1` (stereo not given) here?
Its Activity is 27.6%.

What about the Activity (Tobacco mosaic virus [2]) of the same compound?
Its Activity is 56.8%.

What about the Activity (Tobacco mosaic virus [3]) of the same compound?
The Activity was 35%.

For `CCCCCC(=O)O/N=C/C1C(C)=NN(c2ccc(Cl)cc2)C1Sc1ccc(F)cc1` (stereo not given), which Activity (Nicotiana tabacum [6]) is on record?
Its Activity is “Active”.

What about the Activity (Tobacco mosaic virus [1]) of the same compound?
The Activity was 31%.

And the Activity (Tobacco mosaic virus [2])?
The Activity was 85.6%.

And the Activity (Tobacco mosaic virus [3])?
Its Activity is 62%.

What about the Activity (Nicotiana tabacum [7]) of the same compound?
Its Activity is “Active”.

What about the Ratio (Nicotiana tabacum [4]) of the same compound?
Its Ratio is 26.6.

And the Activity (Nicotiana tabacum [5])?
Its Activity is “inactive”.

What about the Activity (Nicotiana tabacum [8]) of the same compound?
The Activity was 40 EU/mg.

What about the Activity (Nicotiana tabacum [9]) of the same compound?
Its Activity is 40 EU/mg.

And the Activity (Nicotiana tabacum [10])?
The Activity was “Active”.

Which results are given for `C/C=C/C=C/C(=O)O/N=C/C1C(C)=NN(c2ccc(Cl)cc2)C1Sc1ccc(F)cc1` (stereo not given)?
Activity (Tobacco mosaic virus [1]): 28.3%; Activity (Tobacco mosaic virus [2]): 82.9%; Activity (Tobacco mosaic virus [3]): 60%
